Data published in ChEMBL document CHEMBL1143800, “Design and synthesis of new pyranoxanthenones bearing a nitro group or an aminosubstituted side chain on the pyran ring. Evaluation of their growth inhibitory activity in breast cancer cells” (Eur J Med Chem, 2007).

How the values were obtained:
MDA-MB-231 [1] = assay: Antiproliferative activity against human MDA-MB-231 cells at 100 uM after 72 hrs; format: functional
In short: (§1)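 MDA-MB-231 cells grown in serum-containing EMEM (10% FBS) were plated at 1 × 10⁴ cells/well. 24 h later they were exposed to a single compound level in fresh serum medium, using DMSO/ethanol stocks diluted into the medium. At 72 h, WST-1 was added for 3 h and formazan read at 450 nm (ref 650). Values are % growth inhibition versus controls, averaged ± SD over three experiments, each in triplicate.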

MDA-MB-231 [2] = assay: Antiproliferative activity against human MDA-MB-231 cells after 72 hrs; format: functional, cell-based; conditions: MDA-MB-231, 72 h
In short: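 MDA-MB-231 (ER-negative) monolayers in EMEM with 10% FBS, L-glutamine, pyruvate, NEAA, insulin at 37 °C, 5% CO2. Seeded 1 × 10⁴ cells/well with serum and dosed 24 h later with compound at 1–100 (DMSO and/or ethanol stocks diluted into medium). After 72 h, 3 h WST-1 read at 450 nm (ref 650). IC50 = concentration halving OD versus untreated controls. Mean ± SD, three independent experiments.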

MDA-MB-231 [3] = assay: Antiproliferative activity against human MDA-MB-231 cells at 10 uM after 72 hrs; format: functional; in short: as §1
MDA-MB-231 [4] = assay: Antiproliferative activity against human MDA-MB-231 cells at 30 uM after 72 hrs; format: functional; in short: as §1
MDA-MB-231 [5] = assay: Antiproliferative activity against human MDA-MB-231 cells at 1 uM after 72 hrs; format: functional; in short: as §1
MDA-MB-231 [6] = assay: Antiproliferative activity against human MDA-MB-231 cells at 3 uM after 72 hrs; format: functional; in short: as §1

| IC50 (MDA-MB-231 [2]) [µM] | Compound | Activity (MDA-MB-231 [1]) [%] | Activity (MDA-MB-231 [3]) [%] | Activity (MDA-MB-231 [4]) [%] | Activity (MDA-MB-231 [5]) [%] | Activity (MDA-MB-231 [6]) [%] |
| --- | --- | --- | --- | --- | --- | --- |
| 68 | CCN(CC)CCNc1cc2c(c3oc4ccccc4c(=O)c13)CC(NC(=O)CN(CC)CC)C(C)(C)O2 (configuration not stated) | 75 |  |  |  |  |
| 21 | CN(C)CCNc1cc2c(c3oc4ccccc4c(=O)c13)C=C([N+](=O)[O-])C(C)(C)O2 |  |  |  |  |  |
| 44 | CCN(CC)CCNC1Cc2c(cc(OC)c3c(=O)c4ccccc4oc23)OC1(C)C (configuration not stated) | 74 | 15 | 15 | 12 | 12 |
| > 100 | CCN(CC)CCNc1cc2c(c3oc4ccccc4c(=O)c13)C=C([N+](=O)[O-])C(C)(C)O2 |  |  |  |  |  |
| > 100 | CCN(CC)CCNc1cc2c(c3oc4ccccc4c(=O)c13)CC([N+](=O)[O-])C(C)(C)O2 (configuration not stated) | 20 |  | 20 |  |  |
| 57 | COc1cc2c(c3oc4ccccc4c(=O)c13)CC(NCCN(C)C)C(C)(C)O2 (configuration not stated) | 74 | 15 | 15 | 12 | 12 |
| 38 | CN(C)CCNc1cc2c(c3oc4ccccc4c(=O)c13)CC(N)C(C)(C)O2 (configuration not stated) |  | 20 |  | 20 | 20 |
| 51 | COc1cc2c(c3oc4ccccc4c(=O)c13)CC(NC(=O)CN(C)C)C(C)(C)O2 (configuration not stated) | 74 | 15 | 15 | 12 | 12 |
| > 100 | CN(C)CCNc1cc2c(c3oc4ccccc4c(=O)c13)CC([N+](=O)[O-])C(C)(C)O2 (configuration not stated) |  | 20 |  | 20 | 20 |
| 62 | CCN(CC)CCNc1cc2c(c3oc4ccccc4c(=O)c13)CC(N)C(C)(C)O2 (configuration not stated) | 75 |  |  |  |  |
| 50 | CN(C)CCNc1cc2c(c3oc4ccccc4c(=O)c13)CC(NC(=O)CN(C)C)C(C)(C)O2 (configuration not stated) |  | 20 |  | 20 | 20 |
| 46 | CN(C)CCNc1cc2c(c3oc4ccccc4c(=O)c13)CC(NCCN(C)C)C(C)(C)O2 (configuration not stated) |  | 20 |  | 20 | 20 |
| 53 | COc1cc2c(c3oc4ccccc4c(=O)c13)CC(N)C(C)(C)O2 (configuration not stated) | 74 | 15 | 15 | 12 | 12 |
| 52 | CCN(CC)CC(=O)NC1Cc2c(cc(OC)c3c(=O)c4ccccc4oc23)OC1(C)C (configuration not stated) | 74 | 15 | 15 | 12 | 12 |
| 73 | CCN(CC)CCNc1cc2c(c3oc4ccccc4c(=O)c13)CC(NCCN(CC)CC)C(C)(C)O2 (configuration not stated) | 75 |  |  |  |  |
